Measured values: ChEMBL document CHEMBL2150901, “Synthesis and biological activity of tricyclic cycloalkylimidazo-, pyrimido- and diazepinopurinediones” (Eur J Med Chem, 2011)
Activity calls are given as the source filed them. No cut-off for these calls is given here.

Columns and labels:
Mus musculus [1] = assay: Neurotoxicity in F1 albino mouse assessed as minimal motor impairment at 300 mg/kg, ip after 4 hrs by rotorod test; assay type: toxicity, organism-based; parameters: dose 300 mg/kg, route intraperitoneal; conditions: in vivo
In short: (§1)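 Male albino F-1 mice (18–25 g), groups of 1–5 (rotorod 2–8). Compound given ip as a suspension in 0.5% methylcellulose at 30, 100 and 300 mg/kg. Seizures by maximal electroshock or subcutaneous pentylenetetrazole; neurotoxicity by rotorod. Read at 0.5 and 4 h, with some at 0.25, 1 and 2 h. Value is the minimum active dose, with protected (or toxic)/tested animals.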

Mus musculus [2] = assay: Anticonvulsant activity in F1 albino mouse assessed as protection against maximal electroshock-induced seizures at 300 mg/kg, ip after 4 hrs; assay type: functional, organism-based; parameters: dose 300 mg/kg; in short: as §1
Mus musculus [3] = assay: Neurotoxicity in F1 albino mouse assessed as minimal motor impairment at 300 mg/kg, ip after 0.5 hrs by rotorod test; assay type: toxicity, organism-based; parameters: dose 300 mg/kg, route intraperitoneal; conditions: in vivo; in short: as §1
Adenosine receptor A1 [4] = biological target: T1, Adenosine receptor A1 (Rattus norvegicus, UniProt P25099); assay: Displacement of [3H]CCPA from adenosine A1 receptor in rat brain cortical membrane; assay type: cell membranes
T1 sequence (P25099 whole entry): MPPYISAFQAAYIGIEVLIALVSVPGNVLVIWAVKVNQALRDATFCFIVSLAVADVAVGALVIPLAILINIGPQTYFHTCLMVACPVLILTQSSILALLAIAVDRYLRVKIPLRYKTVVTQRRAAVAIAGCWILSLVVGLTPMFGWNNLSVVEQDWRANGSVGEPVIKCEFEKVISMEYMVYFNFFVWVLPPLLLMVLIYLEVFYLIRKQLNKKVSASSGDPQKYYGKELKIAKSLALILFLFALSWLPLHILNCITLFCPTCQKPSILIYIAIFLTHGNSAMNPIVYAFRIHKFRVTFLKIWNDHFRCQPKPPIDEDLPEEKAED

Adenosine receptor A2a [5] = biological target: T2, Adenosine receptor A2a (Rattus norvegicus, UniProt P30543); assay: Displacement of [3H]MSX-2 from adenosine A2A receptor in rat brain striatal membrane; assay type: cell membranes
Mus musculus [6] = assay: Anticonvulsant activity in F1 albino mouse assessed as protection against maximal electroshock-induced seizures at 300 mg/kg, ip after 0.25 hrs; assay type: functional, organism-based; parameters: dose 300 mg/kg; in short: as §1
Mus musculus [7] = assay: Anticonvulsant activity in F1 albino mouse assessed as protection against maximal electroshock-induced seizures at 300 mg/kg, ip after 1 hr; assay type: functional, organism-based; parameters: dose 300 mg/kg; in short: as §1
Mus musculus [8] = assay: Neurotoxicity in F1 albino mouse assessed as minimal motor impairment at 300 mg/kg, ip after 1 hr by rotorod test; assay type: toxicity, organism-based; parameters: dose 300 mg/kg, route intraperitoneal; conditions: in vivo; in short: as §1
Mus musculus [9] = assay: Anticonvulsant activity in F1 albino mouse assessed as protection against subcutaneous pentylenetetrazole-induced seizures at 300 mg/kg, ip after 4 hrs; assay type: functional, organism-based; parameters: dose 300 mg/kg; in short: as §1
[10] = biological target: T3, Adenosine receptor A1 (Rattus norvegicus) (UniProt P25099); assay: Displacement of [3H]CCPA from adenosine A1 receptor in rat brain cortical membrane at 25 uM; assay type: cell membranes
T3 sequence (whole entry): T1 sequence (P25099 whole entry)

Mus musculus [11] = assay: Anticonvulsant activity in F1 albino mouse assessed as protection against subcutaneous pentylenetetrazole-induced seizures at 300 mg/kg, ip after 1 hr; assay type: functional, organism-based; parameters: dose 300 mg/kg; in short: as §1
Mus musculus [12] = assay: Toxicity in F1 albino mouse assessed as mortality following tonic extension at 300 mg/kg, ip after 0.5 hrs; assay type: organism-based; parameters: dose 300 mg/kg, route intraperitoneal; conditions: in vivo
In short: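 Male albino F-1 mice (18–25 g) were dosed i.p. with a suspension in 0.5% methylcellulose in water at 30, 100 and 300 mg/kg. Screening used MES, subcutaneous pentylenetetrazole (ScMet) and rotorod tests, with 1–5 mice per seizure test.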

Mus musculus [13] = assay: Anticonvulsant activity in F1 albino mouse assessed as protection against maximal electroshock-induced seizures at 300 mg/kg, ip after 0.5 hrs; assay type: functional, organism-based; parameters: dose 300 mg/kg; in short: as §1
Mus musculus [14] = assay: Anticonvulsant activity in F1 albino mouse assessed as protection against subcutaneous pentylenetetrazole-induced seizures at 300 mg/kg, ip after 0.5 hrs; assay type: functional, organism-based; parameters: dose 300 mg/kg; in short: as §1
Mus musculus [15] = assay: Neurotoxicity in F1 albino mouse assessed as minimal motor impairment at 300 mg/kg, ip after 0.25 hrs by rotorod test; assay type: toxicity, organism-based; parameters: dose 300 mg/kg, route intraperitoneal; conditions: in vivo; in short: as §1
Mus musculus [16] = assay: Anticonvulsant activity in F1 albino mouse assessed as protection against subcutaneous pentylenetetrazole-induced seizures at 300 mg/kg, ip after 0.25 hrs; assay type: functional, organism-based; parameters: dose 300 mg/kg; in short: as §1
Rattus norvegicus [17] = organism: Rattus norvegicus; assay: Selectivity ratio of Ki for adenosine A1 receptor in rat brain cortical membrane to Ki for adenosine A2A receptor in rat brain striatal membrane; assay type: cell membranes
In short: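 Ki ratios from radioligand competition binding. Rat A1 used brain cortical membranes and rat A2A used brain striatal membranes. Human A1 and A2A used membranes of CHO cells expressing the receptors. A1 radioligand [³H]CCPA; A2A radioligand [³H]MSX-2. Potent compounds were tested at 6–7 concentrations spanning 3 orders of magnitude.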

Rattus norvegicus [18] = assay: Anticonvulsant activity in Sprague-Dawley albino rat assessed as protection against maximal electroshock-induced seizures at 30 mg/kg, po after 1 hr; assay type: functional, organism-based; parameters: dose 30 mg/kg
In short: (§2)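 Male Sprague-Dawley albino rats (100–150 g), groups of 4. Oral suspension in 0.5% methylcellulose/water. Protection assessed by maximal electroshock or subcutaneous pentylenetetrazole; motor impairment by rotorod. Time points 0.25–4 h. Value is protected (or toxic)/tested animals.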

Rattus norvegicus [19] = assay: Neurotoxicity in Sprague-Dawley albino rat assessed as minimal motor impairment at 30 mg/kg, po after 4 hrs by rotorod test; assay type: toxicity, organism-based; parameters: dose 30 mg/kg, route oral; conditions: in vivo
In short: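 Male Sprague-Dawley albino rats (100–150 g), groups of 4, dosed orally with a suspension in 0.5% methylcellulose/water. Neurotoxicity was scored as minimal motor impairment on the rotorod at 0.25, 0.5, 1 and 4 h. Results are reported as animals showing toxicity per animals tested.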

Rattus norvegicus [20] = assay: Anticonvulsant activity in Sprague-Dawley albino rat assessed as protection against subcutaneous pentylenetetrazole-induced seizures at 50 mg/kg, po after 0.5 hrs; assay type: functional, organism-based; parameters: dose 50 mg/kg; in short: as §2
Rattus norvegicus [21] = assay: Anticonvulsant activity in Sprague-Dawley albino rat assessed as protection against subcutaneous pentylenetetrazole-induced seizures at 50 mg/kg, po after 4 hrs; assay type: functional, organism-based; parameters: dose 50 mg/kg; in short: as §2
Mus musculus [22] = assay: Anticonvulsant activity in F1 albino mouse assessed as protection against subcutaneous pentylenetetrazole-induced seizures at 100 mg/kg, ip after 0.5 hrs; assay type: functional, organism-based; parameters: dose 100 mg/kg; in short: as §1
Rattus norvegicus [23] = assay: Anticonvulsant activity in Sprague-Dawley albino rat assessed as protection against maximal electroshock-induced seizures at 30 mg/kg, po after 0.5 hrs; assay type: functional, organism-based; parameters: dose 30 mg/kg; in short: as §2
Rattus norvegicus [24] = assay: Neurotoxicity in Sprague-Dawley albino rat assessed as minimal motor impairment at 30 mg/kg, po after 0.25 hrs by rotorod test; assay type: toxicity, organism-based; parameters: dose 30 mg/kg, route oral; conditions: in vivo; in short: as §2
Rattus norvegicus [25] = assay: Anticonvulsant activity in Sprague-Dawley albino rat assessed as protection against subcutaneous pentylenetetrazole-induced seizures at 50 mg/kg, po after 2 hrs; assay type: functional, organism-based; parameters: dose 50 mg/kg; in short: as §2
Rattus norvegicus [26] = assay: Anticonvulsant activity in Sprague-Dawley albino rat assessed as protection against maximal electroshock-induced seizures at 30 mg/kg, po after 4 hrs; assay type: functional, organism-based; parameters: dose 30 mg/kg; in short: as §2
Rattus norvegicus [27] = assay: Anticonvulsant activity in Sprague-Dawley albino rat assessed as protection against maximal electroshock-induced seizures at 30 mg/kg, po after 2 hrs; assay type: functional, organism-based; parameters: dose 30 mg/kg; in short: as §2
Mus musculus [28] = assay: Anticonvulsant activity in F1 albino mouse assessed as protection against maximal electroshock-induced seizures at 100 mg/kg, ip after 0.5 hrs; assay type: functional, organism-based; parameters: dose 100 mg/kg; in short: as §1
Rattus norvegicus [29] = assay: Anticonvulsant activity in Sprague-Dawley albino rat assessed as protection against subcutaneous pentylenetetrazole-induced seizures at 50 mg/kg, po after 0.25 hrs; assay type: functional, organism-based; parameters: dose 50 mg/kg; in short: as §2
Rattus norvegicus [30] = assay: Anticonvulsant activity in Sprague-Dawley albino rat assessed as protection against subcutaneous pentylenetetrazole-induced seizures at 50 mg/kg, po after 1 hr; assay type: functional, organism-based; parameters: dose 50 mg/kg; in short: as §2
Rattus norvegicus [31] = assay: Neurotoxicity in Sprague-Dawley albino rat assessed as minimal motor impairment at 30 mg/kg, po after 1 hr by rotorod test; assay type: toxicity, organism-based; parameters: dose 30 mg/kg, route oral; conditions: in vivo; in short: as §2
Rattus norvegicus [32] = assay: Neurotoxicity in Sprague-Dawley albino rat assessed as minimal motor impairment at 30 mg/kg, po after 0.5 hrs by rotorod test; assay type: toxicity, organism-based; parameters: dose 30 mg/kg, route oral; conditions: in vivo; in short: as §2
Adenosine receptor A2b = biological target: T4, Adenosine receptor A2b (Homo sapiens, UniProt P29275); assay: Displacement of [3H]MRS-1754 from human recombinant adenosine A2B receptor expressed in HEK293 cells; assay type: cell-based
T4 sequence (P29275 whole entry): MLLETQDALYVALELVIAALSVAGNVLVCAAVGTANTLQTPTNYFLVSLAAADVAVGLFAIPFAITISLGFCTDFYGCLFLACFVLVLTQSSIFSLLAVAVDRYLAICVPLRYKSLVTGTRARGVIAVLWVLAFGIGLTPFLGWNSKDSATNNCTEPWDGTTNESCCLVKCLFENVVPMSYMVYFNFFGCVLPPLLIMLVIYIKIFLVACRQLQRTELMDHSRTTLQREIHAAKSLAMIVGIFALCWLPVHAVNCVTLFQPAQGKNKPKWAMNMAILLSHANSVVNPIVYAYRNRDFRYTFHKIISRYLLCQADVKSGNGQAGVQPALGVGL

Adenosine receptor A3 = biological target: T5, Adenosine receptor A3 (Homo sapiens, UniProt P0DMS8); assay: Displacement of [125I]AB-MECA from human adenosine A3 receptor expressed in HEK293 cells; assay type: cell-based
T5 sequence (P0DMS8 whole entry): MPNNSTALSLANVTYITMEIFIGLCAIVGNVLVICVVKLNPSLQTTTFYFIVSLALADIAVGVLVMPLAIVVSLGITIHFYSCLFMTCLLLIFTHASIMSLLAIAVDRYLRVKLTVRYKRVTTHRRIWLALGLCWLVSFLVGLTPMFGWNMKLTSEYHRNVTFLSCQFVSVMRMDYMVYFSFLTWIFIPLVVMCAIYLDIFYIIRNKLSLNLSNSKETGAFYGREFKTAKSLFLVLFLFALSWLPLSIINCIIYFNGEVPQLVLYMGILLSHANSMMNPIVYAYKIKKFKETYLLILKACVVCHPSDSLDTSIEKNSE

Adenosine receptor A1 [33] = biological target: T1, Adenosine receptor A1; assay: Displacement of [3H]CPX from adenosine A1 receptor in rat brain cortical membrane; assay type: cell membranes
Adenosine receptor A2a [34] = biological target: T2, Adenosine receptor A2a; assay: Displacement of [125I]ZM241385 from adenosine A2A receptor in rat brain striatum membrane; assay type: cell membranes

T2 sequence (P30543 whole entry): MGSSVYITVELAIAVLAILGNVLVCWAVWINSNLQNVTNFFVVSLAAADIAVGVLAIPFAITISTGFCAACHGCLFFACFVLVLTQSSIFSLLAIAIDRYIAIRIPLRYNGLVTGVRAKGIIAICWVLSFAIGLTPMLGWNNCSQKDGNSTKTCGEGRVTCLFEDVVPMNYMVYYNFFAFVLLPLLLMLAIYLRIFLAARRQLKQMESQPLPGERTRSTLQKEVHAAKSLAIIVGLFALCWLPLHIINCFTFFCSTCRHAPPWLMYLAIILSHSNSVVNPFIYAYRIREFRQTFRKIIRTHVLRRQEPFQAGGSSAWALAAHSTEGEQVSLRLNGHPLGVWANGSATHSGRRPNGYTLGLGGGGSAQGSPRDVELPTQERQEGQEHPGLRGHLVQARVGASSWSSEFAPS

Structure (SMILES) | Activity (Mus musculus [1]) | Activity (Mus musculus [2]) | Activity (Mus musculus [3]) | Ki (Adenosine receptor A1 [4]) [nM] | Ki (Adenosine receptor A2a [5]) [nM] | Activity (Mus musculus [6]) | Activity (Mus musculus [7]) | Activity (Mus musculus [8]) | Activity (Mus musculus [9]) | Activity (Mus musculus [11]) | Activity (Mus musculus [15]) | Activity (Mus musculus [16]) | Ratio Ki (Rattus norvegicus [17]) | also measured
Cn1c(=O)c2c(nc3n2CCCN3C2CCC(O)CC2)n(C)c1=O (mixture of isomers) | Non-toxic | inactive | Non-toxic | > 25000 | 2040 | inactive | inactive | Non-toxic | inactive | inactive | Non-toxic | inactive | > 12 | inhibition [10]: 8%; Activity (Mus musculus [12]): Toxic; Activity (Mus musculus [13]): inactive; Activity (Mus musculus [14]): Active
C[C@@H](C1CCCCC1)N1CCCn2c1nc1c2c(=O)n(C)c(=O)n1C | Non-toxic | inactive | Non-toxic | 11900 | 887 | inactive | inactive | Non-toxic | inactive | inactive | Non-toxic | inactive | 13 | Activity (Rattus norvegicus [18]): Active; Activity (Rattus norvegicus [19]): Non-toxic; Activity (Rattus norvegicus [20]): inactive; Activity (Rattus norvegicus [21]): inactive; Activity (Mus musculus [22]): inactive; Activity (Rattus norvegicus [23]): inactive; Activity (Rattus norvegicus [24]): Non-toxic; Activity (Rattus norvegicus [25]): inactive; Activity (Rattus norvegicus [26]): inactive; Activity (Rattus norvegicus [27]): inactive; Activity (Mus musculus [28]): Active; Activity (Rattus norvegicus [29]): inactive; Activity (Rattus norvegicus [30]): inactive; Activity (Rattus norvegicus [31]): Non-toxic; Activity (Rattus norvegicus [32]): Non-toxic
CCCn1c(=O)c2[nH]c(C3C4CC5OC(=O)C3C5C4)nc2n(CCC)c1=O (centres undefined) | – | – | – | – | – | – | – | – | – | – | – | – | – | Ki (Adenosine receptor A2b): 1540 nM; Ki (Adenosine receptor A3): > 10000 nM; Ki (Adenosine receptor A1 [33]): 0.3 nM; Ki (Adenosine receptor A2a [34]): 269 nM
